Assay results gathered from unrelated publications.
EGFR L858R/T790M: Epidermal growth factor receptor (EGFR, Homo sapiens, UniProt P00533, L858R/T790M)
EGFR: Epidermal growth factor receptor (EGFR, Homo sapiens, UniProt P00533)
EGFR G719S: Epidermal growth factor receptor (EGFR, Homo sapiens, UniProt P00533, G719S)
EGFR L858R: Epidermal growth factor receptor (EGFR, Homo sapiens, UniProt P00533, L858R)
EGFR del752-759: Epidermal growth factor receptor (EGFR, Homo sapiens, UniProt P00533, del752-759)
EGFR L861Q: Epidermal growth factor receptor (EGFR, Homo sapiens, UniProt P00533, L861Q)
EGFR del746-750: Epidermal growth factor receptor (EGFR, Homo sapiens, UniProt P00533, del746-750)
EGFR T790M: Epidermal growth factor receptor (EGFR, Homo sapiens, UniProt P00533, T790M)

| Compound | target | effect on | mode | technique | concentration | endpoint | result |
| --- | --- | --- | --- | --- | --- | --- | --- |
| C[C@H]1CCN(c2nccc(-c3cnn4ncccc34)n2)C1 | EGFR L858R/T790M | binding | – | – | 1 µM | remaining binding | 80% |
| Cc1ccc(NC(=O)c2ccc(CN3CCN(C)CC3)cc2)cc1Nc1nc(-c2cccnc2)cs1 | EGFR | cell-free assay | – | – | 0.5 µM | remaining signal | 99.6% |
| Cc1cnn2ncc(-c3ccnc(N(C)C)n3)c2c1 | EGFR G719S | binding | – | – | 1 µM | remaining binding | 100% |
| CC(C)(O)[C@H]1CC[C@H](Nc2ccc3ncc(-c4cccc(C(F)(F)F)c4)n3n2)CC1 | EGFR | enzyme activity | inhibitor | – | 1 µM | remaining activity | 80% |
| CC(C)[C@@H]1NC(=O)CC(c2ccccc2)NC(=O)CC(CCC(N)=O)NC(=O)[C@H](Cc2ccc(O)cc2)NC(=O)[C@H](Cc2ccc(O)cc2)NC(=O)[C@H](Cc2ccccc2)NC(=O)[C@@H](Cc2ccc(O)cc2)NC(=O)CSC[C@@H](C(=O)NCC(N)=O)NC(=O)CCNC(=O)[C@H](CCCNC(=N)N)NC(=O)[C@H](CCCNC(=N)N)NC(=O)[C@H](Cc2ccc(O)cc2)NC(=O)[C@H](C(C)C)NC(=O)[C@H](C(C)C)NC(=O)[C@H](CC(N)=O)NC1=O (some centres unmarked) | EGFR | binding | – | SPR | – | kon | 165000 M⁻¹ s⁻¹ |
| Cc1cc(NC(=O)c2cccc3cc(-c4cccc5[nH]nc(N)c45)ccc23)ccc1F | EGFR L858R | enzyme activity | inhibitor | – | 0.1 µM | activity vs control | 112% |
| Cc1c(NC(=O)c2cc(C(N)=O)nc3cc(F)ccc23)c(C(F)(F)F)nn1Cc1ccc(C#N)cc1 | EGFR del752-759 | cell-free assay | – | competition with immobilised ligand | 1 µM | remaining binding | 79% |
| CN(c1nccc(-c2cnn3ncccc23)n1)C1CC1 | EGFR del752-759 | binding | – | – | 1 µM | remaining binding | 100% |
| CCC(=O)Nc1cc(Nc2nc(N3CCc4sccc4C3)c3cccnc3n2)c(OC)cc1N1CCN(CC)CC1 | EGFR L858R/T790M | enzyme activity | inhibitor | ELISA | 0.1 µM | inhibition | 19.2% |
| O=C(Nc1cccc(Nc2cc(Nc3cccc(C(F)(F)F)c3)ncn2)c1)C1CC1 | EGFR | cell-free assay | – | – | 0.5 µM | remaining signal | 5.82% |
| Cc1ccc(C(=O)NCc2ccsc2)cc1C#Cc1cn(C(C)C)c2ncnc(N)c12 | EGFR | enzyme activity | inhibitor | – | 1 µM | activity vs control | 86% |
| CN(C)c1ncnc(-c2ccc3nc(Nc4cc(CN5CCN(C(=O)CC(F)(F)F)CC5)ccn4)[nH]c3c2)c1Cl | EGFR L858R | cell-free assay | – | competition with immobilised ligand | 1 µM | remaining binding | 100% |
| O=C(Nc1cnn(-c2csc(C(=O)NC3COC3)c2)c1)Nc1ccccc1Cl | EGFR | enzyme activity | inhibitor | – | 5 µM | remaining activity | 99.7% |
| Cc1cc(C)c(-n2ccn3nc(-c4cccnc4)cc23)cc1NC(=O)c1cc(C#N)cc(S(F)(F)(F)(F)F)c1 | EGFR L861Q | cell-free assay | – | competition with immobilised ligand | 0.1 µM | remaining binding | 91.1% |
| O=C(c1ccc(Nc2nccc(-c3cc4ccccc4s3)n2)cc1)N1CCC(N2CCCC2)CC1 | EGFR G719S | binding | – | competition with immobilised ligand | 1 µM | remaining binding | 94% |
| COc1cc2ncnc(Nc3ccc(Oc4ccccc4)cc3C)c2cc1OC | EGFR | enzyme activity | inhibitor | – | 1 µM | inhibition | 89% |
| N#CCCc1ccc2c(c1)-c1[nH]c3ccc([N+](=O)[O-])cc3c1CC(=O)N2 | EGFR | cell-free assay | – | – | 0.5 µM | remaining signal | 94.4% |
| Nc1ncnc2occ(-c3ccc(NC(=O)Nc4cc(C(F)(F)F)ccc4F)cc3)c12 | EGFR L858R | cell-free assay | – | – | 20 µM | remaining signal | 19% |
| COc1cc2ncnc(Nc3ccc(Oc4ccccc4)c(C)c3C)c2cc1OC | EGFR L858R | enzyme activity | inhibitor | – | 1 µM | inhibition | 65% |
| N#Cc1ccc(Nc2ccc3[nH]c(=O)[nH]c3c2)c(Cl)c1 | Epidermal growth factor receptor (EGFR, Homo sapiens, UniProt P00533, del747-750/T751S) | cell-free assay | – | competition with immobilised ligand | 1 µM | remaining binding | 100% |
| COc1cc(Cl)c(C(=O)N[C@@H](CN[C@H]2CC[C@@H](N)CC2)Cc2ccc(C#N)cc2)cc1-c1ccc(CN[C@H](C)c2ccc(C)cc2)o1 | EGFR | enzyme activity | inhibitor | – | 1 µM | remaining activity | 103% |

| Compound | target | effect on | mode | technique | concentration | endpoint | result |
| --- | --- | --- | --- | --- | --- | --- | --- |
| CN(CCCC(F)(F)F)c1nccc(-c2cnn3ncccc23)n1 | EGFR | binding | – | – | 1 µM | remaining binding | 86% |
| Cc1cnc(NC2CCOCC2)nc1-n1cnc(C(=O)NC(CN)c2cc(F)cc(Cl)c2)c1 (centres unmarked) | EGFR L858R | enzyme activity | inhibitor | radiometric | 1 µM | remaining activity | 112% |
| CC/C(=N\NC(=O)NCc1cccc(O)c1)c1ccc(O)c(C)c1O | EGFR L861Q | enzyme activity | inhibitor | – | 0.1 µM | inhibition | 0.4% |
| N[C@@H]1CCN(c2nccc(-c3cnn4ncccc34)n2)C1 | EGFR del746-750 | binding | – | – | 1 µM | remaining binding | 100% |
| C=CC(=O)Nc1cc(Nc2nc(N3CCc4sccc4C3)c3cccnc3n2)c(OC)cc1N1CCC(N(C)C)CC1 | EGFR L858R/T790M | enzyme activity | inhibitor | ELISA | 0.1 µM | inhibition | 36% |
| Cc1ccc(NC(=O)c2ccc(C)c(C(F)(F)F)c2)cc1C#Cc1nn(C2CCC(O)CC2)c2ncnc(N)c12 (centres unmarked) | EGFR | cell-free assay | – | – | 10 µM | remaining signal | 11% |
| F[C@@H]1CCN(c2nccc(-c3cnn4ncccc34)n2)C1 | EGFR del746-750 | binding | – | – | 1 µM | remaining binding | 66% |
| O=C1CCc2cc(Nc3cc(OC4CCOCC4)c([N+](=O)[O-])cc3Cl)ccc2N1 | EGFR T790M | cell-free assay | – | competition with immobilised ligand | 1 µM | remaining binding | 85% |
| N#C/C(=C\c1ccc(O)c(O)c1)C(=O)NCc1ccccc1 | EGFR | cell-free assay | – | – | 0.5 µM | remaining signal | 72.4% |
| CC(C)c1ccc(NC(=O)c2cccs2)c(-c2nc3ccccc3[nH]c2=O)c1 | EGFR | enzyme activity | inhibitor | – | 1 µM | activity vs control | 93% |
| Cn1nc(C(=O)NCc2ccc(C(=O)O)cc2)cc1-c1ccc2[nH]ccc2c1 | EGFR del752-759 | cell-free assay | – | competition with immobilised ligand | 0.1 µM | remaining binding | 94% |
| Cc1ccc(C(=O)Nc2ccc(CN3CCN(C)CC3)c(C(F)(F)F)c2)cc1C#Cc1cnc2cccnn12 | EGFR T790M | cell-free assay | – | – | 23.5 nM | remaining signal | 94% |
| CN(C)C(=O)Cn1cc(-c2nc(C3(c4ccc(-c5cnc(N)nc5)cc4)CC3)no2)cn1 | Epidermal growth factor receptor (EGFR, Homo sapiens, UniProt P00533, A750P/del747-749) | cell-free assay | – | competition with immobilised ligand | 1 µM | remaining binding | 80% |
| C=CC(=O)Nc1cc(Nc2nc(N3CCc4sccc4C3)c3cccnc3n2)c(OC)cc1N(C)CCN(C)C | EGFR L858R/T790M | enzyme activity | inhibitor | ELISA | 0.1 µM | inhibition | 19.2% |
| CC(C)[C@@H]1NC(=O)CCNC(=O)CCNC(=O)[C@H](Cc2ccc(O)cc2)NC(=O)[C@H](Cc2ccc(O)cc2)NC(=O)[C@H](Cc2ccccc2)NC(=O)[C@@H](Cc2ccc(O)cc2)NC(=O)CSC[C@@H](C(=O)NCC(N)=O)NC(=O)CCNC(=O)[C@H](CCCNC(=N)N)NC(=O)[C@H](CCCNC(=N)N)NC(=O)[C@H](Cc2ccc(O)cc2)NC(=O)[C@H](C(C)C)NC(=O)[C@H](C(C)C)NC(=O)[C@H](CC(N)=O)NC1=O | EGFR | binding | – | SPR | – | kon | 217000 M⁻¹ s⁻¹ |
| CN(C)c1nccc(-c2cnc3ncccn23)n1 | EGFR del746-750 | binding | – | – | 1 µM | remaining binding | 60% |
| CCC(=O)N[C@H]1CC[C@@H](C(=O)N(C)c2ccc(-c3nc4ccccc4o3)cc2)C1 | Epidermal growth factor receptor (EGFR, Homo sapiens, UniProt P00533, del747-752/P753S) | cell-free assay | – | competition with immobilised ligand | 1 µM | remaining binding | 79% |
| COc1cc(-c2cc(-c3ccc(N4CCNCC4)cc3)cnc2N)cc(OC)c1OC | EGFR L858R | enzyme activity | inhibitor | – | 1 µM | inhibition | 76% |
| C=C(Cl)C(=O)Nc1cc(Nc2nc(Nc3cnn(C)c3)c3sccc3n2)c(OC)cc1N1CCN(C)CC1 | EGFR L858R/T790M | enzyme activity | inhibitor | ELISA | 0.1 µM | inhibition | 54.1% |
| COc1ccnn2ncc(-c3ccnc(N(C)C)n3)c12 | EGFR L858R/T790M | binding | – | – | 1 µM | remaining binding | 93% |
